The values that follow come from ChEMBL document CHEMBL4145477, “Inhibitor of the human telomerase reverse trancriptase (hTERT) gene promoter induces cell apoptosis via a mitochondrial-dependent pathway” (Eur J Med Chem, 2018).

Broadly, the EC50 is the concentration that produces a half-maximal response. High values mean lower potency in that assay, low ones higher potency in that assay.

Activity calls are given as the source filed them.

In series [1] the test system is HeLa. Put plainly: (§1) Inhibition of human TERT promoter activity expressed in human HeLa cells after 24 hrs by luciferase reporter gene assay. The series is classed as cell-based. The procedure, abridged: (§2)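 HeLa cells co-transfected with hTERT promoter–luciferase (P-3996) or pGL2 vector plus pCMV-β-gal. Replated at 5×10^3/well, then treated 24 h in DMEM with 3% FBS at 1–16 µM. Luciferase normalized to β-galactosidase and expressed as fold of 0.1% DMSO control. Three repeats.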
In general terms: A reporter such as luciferase makes a cellular process visible.

The nature of series [2]: as §1. The series is classed as cell-based. The procedure, abridged: as §2
The test system of series [3] is L02. Put plainly: Antiproliferative activity against human LO2 cells at 1 to 16 uM after 48 hrs by MTT assay. The conditions noted are these: l02, 48 h. The series is classed as cell-based. Summed up: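 L02 cells given 1, 2, 4, 8 and 16 µM for 48 h. Seeded 5,000/well in triplicate. MTT 0.5 mg/ml final, 4 h at 37 °C in the dark, DMSO solubilization, absorbance at 570 nm. Three independent experiments. IC50 from probit regression of relative absorbance.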
A general note: Tetrazolium assays rely on reduction of a dye to a coloured formazan, in cell work by metabolically active cells.

Series [4] concerns HeLa. The series can be described thus: Induction of apoptosis in human HeLa cells assessed as early apoptotic cells at 5 uM after 48 hrs by Annexin V-FITC/propidium iodide staining-based flow cytometric analysis (reference value: 9.5%). It counts as functional.
Series [5] has as its system HeLa. The series can be described thus: Induction of apoptosis in human HeLa cells assessed as decrease in Bcl-2 levels at 5 uM after 24 hrs by Western blot analysis. It counts as functional, cell-based. Summed up:
(§3)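 Treated cells lysed in ice-cold Tris-HCl pH 7.5/NaCl/NP-40 buffer with protease inhibitors. Equal protein separated by SDS-PAGE and transferred to nitrocellulose. Blocked in 5% milk in PBST, primary antibodies overnight at 4 °C, secondary 1 h at room temperature, infrared imaging. β-actin probed alongside.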

The test system of series [6] is HeLa. The series can be described thus: Induction of apoptosis in human HeLa cells assessed as viable cells at 5 uM after 48 hrs by Annexin V-FITC/propidium iodide staining-based flow cytometric analysis (reference value: 74%). It counts as functional. The conditions noted are these: read-out: Activity. On the technique in general: In flow cytometry, cells or beads pass a laser one at a time.

The test system of series [7] is HeLa. The series can be described thus: Inhibition of TERT promoter activity in human HeLa cells assessed as decrease in relative length of telomeres treated up to 22 generations by Q-PCR analysis. It counts as cell-based. The procedure, abridged:
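HeLa cells cultured with compound or DMSO for 22 generations. Telomere length measured by qPCR as telomere/36B4 single-copy gene (T/S) ratio relative to a reference DNA. Samples run in duplicate, threshold 0.5.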

Series [8] has as its system HeLa. Put plainly: Induction of apoptosis in human HeLa cells assessed as increase in cleaved caspase-3 levels at 5 uM after 24 hrs by Western blot analysis. It counts as functional, cell-based. The procedure, abridged: as §3
For series [9], the system named is HeLa. The series can be described thus: Antiproliferative activity against human HeLa cells at 5 uM by MTT assay. It counts as functional, cell-based. The conditions noted are these: TDE = time-dependent effect. The procedure, abridged:
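HeLa cells seeded 5,000/well in triplicate, exposed to 5 µM for 24 or 48 h. MTT added at 0.5 mg/ml final for 4 h at 37 °C in the dark. Formazan dissolved in DMSO and read at 570 nm. Three independent experiments.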

Series [10] relates to HeLa. The series can be described thus: Induction of apoptosis in human HeLa cells assessed as increase in cleaved caspase-9 levels at 5 uM after 24 hrs by Western blot analysis. It counts as functional, cell-based. Summed up:
as §3

Series [11] relates to HeLa. The series can be described thus: Induction of apoptosis in human HeLa cells assessed as necrotic cells at 5 uM after 48 hrs by Annexin V-FITC/propidium iodide staining-based flow cytometric analysis (reference value: 1.5%). The series is classed as functional.
For series [12], the system named is HeLa. The series can be described thus: Induction of apoptosis in human HeLa cells assessed as late apoptotic cells at 5 uM after 48 hrs by Annexin V-FITC/propidium iodide staining-based flow cytometric analysis (reference value: 15%). It counts as functional.
The test system of series [13] is HeLa. The series can be described thus: Induction of apoptosis in human HeLa cells assessed as increase in Bax levels at 5 uM after 24 hrs by Western blot analysis. The series is classed as functional, cell-based. Summed up: as §3
The subject of series [14] is HeLa. The series can be described thus: Induction of apoptosis in human HeLa cells assessed as cell shrinkage at 5 uM after 48 hrs by DAPI staining-based fluorescence microscopic analysis. It counts as functional. The procedure, abridged:
(§4)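 Cells fixed in 5% paraformaldehyde and permeabilized with 0.1% Triton X-100 in PBS. Stained 10 min with DAPI (1 µg/mL) and examined by fluorescence microscopy. Nuclei with chromatin condensation and fragmentation scored apoptotic.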

The test system of series [15] is HeLa. The series can be described thus: Inhibition of colony formation in human HeLa cells at 5 uM after 3 weeks. The series is classed as functional, cell-based. The procedure, abridged:
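HeLa cells treated with 5 µM and grown 3 weeks. Colonies photographed and colony-formation efficiency quantified.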

For series [16], the system named is HeLa. The series can be described thus: Induction of apoptosis in human HeLa cells assessed as chromatin condensation at 5 uM after 48 hrs by DAPI staining-based fluorescence microscopic analysis. The series is classed as functional, cell-based. The procedure, abridged:
as §4

As to `O=C1/C(=N\O)c2c(I)cccc2N1Cc1ccc(Cl)cc1`, the inhibition result in series [1] is “Dose-dependent effect”. The same compound registered an EC50 in series [2] of 14 µM.
As for `COc1ccc(-c2cccc3c2/C(=N/O)C(=O)N3Cc2ccc(Cl)cc2)cc1`, a half-maximal response in series [2] (EC50) required 12 µM.
Same read-out and setting: the value for `O=C1/C(=N\O)c2c(Cl)cccc2N1Cc1ccc(Cl)cc1` was 13 µM.
In the case of `O=C1/C(=N\O)c2c(-c3ccc(C(F)(F)F)cc3)cccc2N1Cc1ccc(Cl)cc1`, the Activity result is “Non-Toxic” in series [3]; 30.6% in [4]; “Tde” in series [9]; 2.2% in series [11]; 29.1% in series [12]. For the same compound, the result in series [5], in [8], in [10], in series [13], in series [14] and in [16] was Active. Moreover, in series [6], the viability at 5 µM was determined as 38%. Also, the inhibition result in series [7] and in [15] was “Active” throughout. The concentration giving a half-maximal response (EC50) in series [2] worked out at 5 µM.
`O=C1/C(=N\O)c2c(Br)cccc2N1Cc1ccc(Cl)cc1` showed a concentration for a half-maximal effect (EC50) in series [2] of 6 µM.
